A short description of data set [1]: Range is evaluated. (Highest IC50/Lowest IC50). It counts as functional.
For a further data set, the system named is SW-620. Description: Compound was tested for in vitro growth inhibition of primary panel tumor cell line SW620. It counts as functional, cell-based, Homo sapiens. The method in brief: (§1)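 Primary-panel lines kept in L15, RPMI 1640 plus pyruvate, or MEM, each with 10% FBS. Cells were seeded at 5×10^4–10^5 cells/mL, preincubated 24 h, then exposed 4 h to 0–200 μg/mL from a 2 mg/mL stock in 10% DMA/PBS. After washout and 72 h further growth, cells were read by SRB. IC50 was the concentration giving 50% survival versus untreated controls.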

In data set [2] the test system is CH1. Description: Compound was tested for in vitro growth inhibition of Ovarian carcinoma cell line panel CH1. It counts as functional, cell-based. The procedure, abridged:
(§2)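 Ovarian lines grown as monolayers in DMEM with 10% FBS, insulin, hydrocortisone and L-glutamine under 6% CO2. Cells were seeded at 3–5 × 10³/well and left to attach overnight. Compounds were freshly dissolved in DMA or water and applied for 96 h in quadruplicate wells. Growth was measured by SRB and reported as IC50.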

The test system of data set [3] is A2780. Put plainly: Compound was tested for in vitro growth inhibition of Ovarian carcinoma cell line panel A2780. It counts as functional, cell-based, Homo sapiens. The procedure, abridged: as §2
Data set [4] is described as follows: Solubility at 25 degrees Celsius in 1-Octanol. It counts as physicochemical. The procedure, abridged: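 A sample was tumbled in 1-octanol at 25 °C for 24 h and filtered. An aliquot was evaporated and the residue taken up in dilute aqua regia. Gold content was determined as for the aqueous samples, with indium as internal standard.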
The subject of data set [5] is SK-OV-3. Description: Compound was tested for in vitro growth inhibition of Ovarian carcinoma cell line panel SK-OV-3. It counts as functional, cell-based, Homo sapiens. The procedure, abridged:
as §2

A further data set deals with SW 1116. Description: Compound was tested for in vitro growth inhibition of primary panel tumor cell line SW1116. It counts as functional, cell-based, Homo sapiens. The procedure, abridged: as §1
The subject of the next data set is HT-1376. Put plainly: Compound was tested for in vitro growth inhibition of primary panel tumor cell line HT1376. It counts as functional, cell-based, Homo sapiens. The method in brief: as §1
The test system of data set [6] is A2780. Put plainly: Compound was tested for in vitro growth inhibition of Ovarian carcinoma cell line panel A2780-R. It counts as functional, cell-based, Homo sapiens. The method in brief: as §2
In the next data set the test system is HT-29. Put plainly: Compound was tested for in vitro growth inhibition of primary panel tumor cell line HT-29/219. It counts as functional, cell-based, Homo sapiens. The procedure, abridged: as §1
A further data set concerns ZR-75-1. Description: Compound was tested for in vitro growth inhibition of primary panel tumor cell line ZR-75-1. It counts as functional, cell-based, Homo sapiens. The procedure, abridged:
as §1

Data set [7] relates to SK-OV-3. Description: Compound was tested for in vitro growth inhibition of primary panel tumor cell lines SK-OV-3. It counts as functional, cell-based, Homo sapiens. The method in brief: as §1
Data set [8] is described as follows: Solubility at 25 degrees Celsius in water. It counts as physicochemical. As to conditions: buffer. The procedure, abridged: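 5–10 mg sample was tumbled in 5.0 mL water at 25 °C for 24 h and filtered. The solution was diluted as needed and gold was quantified with 1 ppm indium as internal standard.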
For the next data set, the system named is HX62 cell line. Put plainly: Compound was tested for in vitro growth inhibition of Ovarian carcinoma cell line panel HX62. It counts as functional, cell-based, Homo sapiens. The procedure, abridged: as §2
For data set [9], the system named is CH1. Put plainly: Compound was tested for in vitro growth inhibition of Ovarian carcinoma cell line panel CH1-R. It counts as functional, cell-based. The method in brief:
as §2

A short description of data set [10]: Range is evaluated. It counts as functional.
The test system of data set [11] is Mus musculus. Put plainly: Compound was evaluated for antitumor activity (RTV) in HT1376 carcinoma Xenograft, at a dosage 4.5 mg/kg on day 28. Details: dose 4.5 mg/kg. It counts as functional, organism-based. The method in brief: (§3)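 HT1376 tumor fragments implanted subcutaneously in nude mice flanks; mice with established palpable tumors randomized into groups of 6 (controls 10). Compounds given intraperitoneally as suspensions in 0.5% carboxymethylcellulose in 0.9% saline, on days 0, 7, 14 and 21. Tumor dimensions on days 0, 7, 14, 21, 28. RTV = 100(mean tumor volume at assessment)/(mean start volume).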

The subject of data set [12] is Mus musculus. Put plainly: Compound was evaluated for antitumor activity (RTV) in HT1376 carcinoma Xenograft, at a dosage 4.5 mg/kg on day 21. It counts as functional, organism-based. Details: dose 4.5 mg/kg. The procedure, abridged: as §3
Data set [13] relates to Mus musculus. Put plainly: Compound was evaluated for antitumor activity (T/C) in HT1376 carcinoma Xenograft, at a dosage 4.5 mg/kg on day 21. It counts as functional, organism-based. The arrangement: dose 4.5 mg/kg. The procedure, abridged:
(§4)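 Nude mice carrying subcutaneous flank HT1376 fragments; treatment began once tumors were established and palpable, randomized into groups of 6 treated and 10 control mice. Dosing was ip as a suspension in 0.5% carboxymethylcellulose in 0.9% saline on days 0, 7, 14 and 21, at the MTD and two 2-fold dilutions. Tumors were measured on days 0-28. RTV = 100(mean volume at assessment)/(mean start volume); T/C = treated RTV/control RTV.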

For data set [14], the system named is Mus musculus. Put plainly: Compound was evaluated for antitumor activity (RTV) in HT1376 carcinoma Xenograft, at a dosage 4.5 mg/kg on day 7. It counts as functional, organism-based. The arrangement: dose 4.5 mg/kg. The procedure, abridged:
as §3

Data set [15] concerns Mus musculus. Description: Compound was evaluated for antitumor activity (T/C) in HT1376 carcinoma Xenograft, at a dosage 4.5 mg/kg on day 13. It counts as functional, organism-based. The arrangement: dose 4.5 mg/kg. The method in brief: as §4
For data set [16], the system named is Mus musculus. Description: Compound was evaluated for antitumor activity (RTV) in HT1376 carcinoma Xenograft, at a dosage 4.5 mg/kgon day 13. It counts as functional, organism-based. The arrangement: dose 4.5 mg/kg.
Data set [17] deals with Mus musculus. Description: Compound was evaluated for antitumor activity (T/C) in HT1376 carcinoma Xenograft, at a dosage 4.5 mg/kg on day 7. It counts as functional, organism-based. The arrangement: dose 4.5 mg/kg. The procedure, abridged: as §4
Data set [18] deals with Mus musculus. Description: Compound was evaluated for antitumor activity (T/C) in HT1376 carcinoma Xenograft, at a dosage 4.5 mg/kg on day 28. It counts as functional, organism-based. Details: dose 4.5 mg/kg. The procedure, abridged:
as §4

One may read the IC50 as the point on the concentration scale where inhibition reaches its midpoint. As a reminder, the Solubility is the concentration that dissolves in the medium under given conditions. The low end stands for little dissolved substance, the high end for much dissolved substance.

“And” between values parts separate entries of the source, which are not always exact repeats. Equal values may be shown once.

For “Bis(thiocyanato)[2-(dimethylamino)methyl]phenyl-C,N]gold-(III)”, the Range in data set [1] is 7.6 and 19.5.

“Malonato[2-(dimethylamino)methyl]phenyl-C,N]gold-(III)”: the IC50 was 67 µM with SW-620; 2.7 µM in the data set on CH1 [2]; 2.7 µM in the data set on A2780 [3]; 30 µM in the data set with SK-OV-3 [5]; 80 µM with SW 1116; 11 µM with HT-1376. Also, the IC50 was determined as 16 µM in the data set on A2780 [6]; 36 µM in the data set with HT-29; 36 µM in the data set with ZR-75-1; 11 µM in the data set with SK-OV-3 [7]; 27 µM in the data set with HX62 cell line; 3.3 µM with CH1 [9]. The Solubility amounted to 3.57 mM in data set [4] and 3.58 mM in [8].

For “Dichloro[2-(dimethylamino)methyl]phenyl-C,N]gold-(III)”, the Range in data set [1] is 4.6 and 13.3.

In the case of “Oxalato[2-(dimethylamino)methyl]phenyl-C,N]gold-(III) Hemihydrate”, the figures for the Range in data set [1] and in data set [10] were 21.5 and 11.4, respectively.

As for CISPLATIN, the RTV in the data set with Mus musculus [11] was found to be 1050; in the data set on Mus musculus [12], 544; in the data set with Mus musculus [14] it was 245; in the data set on Mus musculus [16], 364. Also, the T/C with Mus musculus [13] came out at 0.61; in the data set with Mus musculus [15], 0.72; in the data set with Mus musculus [17] it was 0.88; with Mus musculus [18], 0.73.
